Paper PMC8546901 (Chembiochem : a European journal of chemical biology, 2021)
Where a chain is given by its changes, count along the chain named.

Columns and labels:
RGS4-RH = target: T1, RGS4-RH (Homo sapiens, UniProt P49798); assay: 1H-15N HSQC NMR binding to RGS4-RH; details: 1H-15N HSQC with RGS4-RH
T1 sequence (P49798 51-179): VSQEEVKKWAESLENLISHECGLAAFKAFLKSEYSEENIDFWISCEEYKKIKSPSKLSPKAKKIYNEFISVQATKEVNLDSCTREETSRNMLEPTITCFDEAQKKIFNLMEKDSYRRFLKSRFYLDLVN
In short: (§1)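 ¹⁵N-labelled RH domains (wild-type RGS4, or RGS17 with the C117S point mutation) were expressed in E. coli BL21-CodonPlus(DE3)-RIPL in M9 medium with 1 g/L ¹⁵NH₄Cl. The His₆ tag was removed with TEV protease, and protein was purified by Ni-IMAC and size exclusion. ¹H-¹⁵N HSQC spectra were recorded with fragment at 1 mM in 1% DMSO and overlaid on 1% DMSO control spectra.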

RGS17-RH C117S = target: T2, RGS17-RH C117S (Homo sapiens, UniProt Q9UGC6, C117S); assay: 1H-15N HSQC NMR binding to RGS17-RH C117S mutant; details: 1H-15N HSQC with RGS17-RH C117S mutant
T2 sequence (Q9UGC6 72-206 C117S): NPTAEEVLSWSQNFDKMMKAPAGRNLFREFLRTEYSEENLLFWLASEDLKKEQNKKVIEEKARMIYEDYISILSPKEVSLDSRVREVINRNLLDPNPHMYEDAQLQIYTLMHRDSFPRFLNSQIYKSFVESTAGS
In short: as §1

RGS17-RH [1] = target: T3, RGS17-RH (Homo sapiens, UniProt Q9UGC6); assay: 1H-15N HSQC NMR fragment titration, chemical shift perturbation KD; format: binding; details: calculated from KD and number of heavy atoms
T3 sequence (Q9UGC6 72-206): T2 sequence (Q9UGC6 72-206 C117S) with S46C
In short: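 100 μM ¹⁵N-RGS17-RH was titrated with fragment from 100 μM up to its solubility limit (generally 2–10 mM) in phosphate buffer, pH 7.6, and ¹H-¹⁵N HSQC spectra were recorded. CSP was taken as the distance between control and treated peak centres. Per-residue KD came from a quadratic binding fit and was averaged over residues. LE = (−2.3039·R·T/HA)·log(KD).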

RGS17-RH [2] = target: T3, RGS17-RH; assay: DACM cysteine labeling of RGS17-RH after pre-incubation; format: biochemical; details: 10-fold molar excess compound (20 μM) over 2 μM RGS17-RH, 30 min pre-incubation
In short: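 RGS17-RH, or buffer alone, was pre-incubated 30 min at ambient temperature with compound (final 2 μM protein, 20 μM compound; NEM as comparator). The buffer was 20 mM K₂HPO₄, 100 mM NaCl, 2 mM NaN₃, pH 7.6. DACM was then added, and fluorescence (ex 385/em 440 nm) was read for 1,000 s. Slopes were normalised to no-protein (0%) and protein without compound (100%). Mean of n=3 ± S.D.; one-way ANOVA.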

RGS17-RH [3] = target: T3, RGS17-RH; assay: Differential scanning fluorimetry; format: binding; details: 1 mM fragment, 10 μM RGS17-RH
In short: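 10 μM RGS17-RH was incubated 30 min at ambient temperature with 1 mM fragment or DMSO control. 2X Sypro Orange was then added, and fluorescence was recorded from 20 to 80 °C. Tm was calculated from the melt curves. Mean of n=3 ± S.E.M.; one-way ANOVA with multiple comparisons.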

[4] = target: T4, RGS17-RH GAP activity towards Gαi1 (R178M, A326S) (Homo sapiens, UniProt Q9UGC6); assay: Malachite green GAP activity assay; format: biochemical; details: 1 mM fragment, 4.5 μM RGS17-RH
T4 sequence (Q9UGC6 72-206): T2 sequence (Q9UGC6 72-206 C117S) with S46C
In short: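 Free phosphate from GTP hydrolysis was detected colorimetrically with malachite green. Final concentrations were 300 μM GTP, 4.5 μM tag-free RGS17-RH and 1 mM fragment. Mean of n=3 independent experiments ± SEM.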

| SMILES | L.E. (ligand efficiency) (RGS17-RH [1]) | RGS4 Binding (RGS4-RH) | RGS C117S Binding (RGS17-RH C117S) | effect on melting temperature of RGS17-RH (in words) (RGS17-RH [3]) | also measured |
| --- | --- | --- | --- | --- | --- |
| CSc1cc(-c2ccc(F)cc2)[nH]n1 [Fragment 5] | 0.23 |  |  |  | RGS4 Binding (RGS4-RH; listed as 5): No; RGS4 Binding (RGS4-RH; listed as fragment 5): did not bind; RGS C117S Binding (RGS17-RH C117S; listed as 5): No; RGS C117S Binding (RGS17-RH C117S; listed as fragment 5): did not bind |
| CCN1C(=O)C=CC1=O [N-ethyl maleimide (NEM), N-ethyl maleimide, reference compound] |  |  |  |  | DACM labeling of RGS17-RH after pre-incubation (RGS17-RH [2]): decreased DACM labeling |
| OCCCCCOc1ccc(Cl)cc1 [Fragment 7] | 0.25 | Yes | Yes |  |  |
| Oc1ccc(Sc2ccc(O)cc2)cc1 [Fragment 4] | 0.31 | Yes | Yes | melting temperature could not be accurately determined | inhibition of RGS17-RH GAP activity ([4]; 300 μM GTP): ~20% |
| OCCCCn1cnc2cc(Cl)c(Cl)cc21 [Fragment 6] | 0.25 | Yes | Yes | not statistically significant | inhibition of RGS17-RH GAP activity (in words) ([4]; one-way ANOVA): lack of appreciable RGS17-RH GAP inhibition |
